# E-selectin induc – E-selectin induction in HUVECs, primary screen, imaging, HUVEC, immunofluorescence imaging, single point | normalized: neutral wells 0, TNF-alpha wells 100 | AID 686992, 2013 | P16581 | activation, % at 7.58 µM | 0.37% of 260,000 active;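 active = mean E-selectin-positive cell signal at least 10% of the positive control, reached in at least 60% of replicates, without over 20% cell loss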
#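 Test system: HUVEC | Signal: Immunofluorescence imaging | Read-out: Percent E-selectin-positive cells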
# ERAP1 HTS inh – human ERAP1 aminopeptidase inhibitors, primary screen, biochemical, single point, plate reader | Endoplasmic reticulum aminopeptidase 1 (Homo sapiens), Q9NZ08 | 0.15% of 340,000 active | inhibition, % at 10.7 µM | recombinant ERAP1, Leu-AMC fluorescence, 60 min | AID 652197, 2013;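 active = mean replicate inhibition of at least 30%, or all replicates individually reaching that 30% level; inactive = mean below 30% and not every replicate reaching it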;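 note: 0% = neutral control wells and 100% = L-leucinethiol positive control wells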
# Target sequence (Q9NZ08 whole entry, looked up): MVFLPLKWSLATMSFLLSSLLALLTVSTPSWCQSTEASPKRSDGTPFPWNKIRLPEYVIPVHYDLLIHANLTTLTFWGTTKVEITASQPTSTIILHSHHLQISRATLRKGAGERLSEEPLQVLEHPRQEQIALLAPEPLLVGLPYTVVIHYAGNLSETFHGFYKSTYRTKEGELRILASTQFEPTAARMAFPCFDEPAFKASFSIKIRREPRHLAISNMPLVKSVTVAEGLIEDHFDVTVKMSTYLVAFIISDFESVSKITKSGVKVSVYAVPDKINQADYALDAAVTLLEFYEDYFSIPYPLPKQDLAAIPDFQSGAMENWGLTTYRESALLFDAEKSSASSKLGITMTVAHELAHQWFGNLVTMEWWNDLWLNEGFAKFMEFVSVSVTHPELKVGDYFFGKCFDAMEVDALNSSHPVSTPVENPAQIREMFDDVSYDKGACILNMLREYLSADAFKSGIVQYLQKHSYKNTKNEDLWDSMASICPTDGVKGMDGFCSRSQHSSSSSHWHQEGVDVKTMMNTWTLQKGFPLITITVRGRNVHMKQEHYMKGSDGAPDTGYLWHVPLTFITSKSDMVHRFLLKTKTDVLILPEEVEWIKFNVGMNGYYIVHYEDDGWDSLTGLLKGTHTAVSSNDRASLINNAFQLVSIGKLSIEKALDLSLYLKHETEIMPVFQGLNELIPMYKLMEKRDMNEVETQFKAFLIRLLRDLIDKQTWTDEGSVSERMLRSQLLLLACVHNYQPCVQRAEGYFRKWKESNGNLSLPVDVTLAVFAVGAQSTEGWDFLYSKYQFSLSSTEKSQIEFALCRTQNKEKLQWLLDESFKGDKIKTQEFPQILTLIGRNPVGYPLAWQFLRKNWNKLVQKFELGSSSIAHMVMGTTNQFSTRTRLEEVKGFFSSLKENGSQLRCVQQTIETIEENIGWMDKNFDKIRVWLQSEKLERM
# FGF22 binding – binders of human FGF22 protein, primary screen, FGF22 synaptogenesis inhibitor project, biophysical, thermal shift, single point; Fibroblast growth factor 22 (Homo sapiens), Q9HCT0; 1.5% of 340,000 active; AID 651658, 2012; activity (Tm shift, normalised), % at 9.99 µM; recombinant FGF22 thermal shift, SYPRO orange fluorescence; percent of sucrose octasulfate shift, DMSO zero;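 active = mean Tm shift, scaled 0 neutral to 100 positive control, at about 1.3% or above, every replicate too, limit read from the data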
# CFTR F508del cor – F508del CFTR correction, initial screen, CFBE line, single point; CFBE cells, YFP halide quenching; stimulated with forskolin plus potentiator P3; % fluorescence drop versus neutral controls; activity (quench increase), % at 7.58 µM; 0.36% of 350,000 active; AID 720511, 2013;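 active = mean added fluorescence quench of at least 8% versus neutral control, with both replicates also reaching 8%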;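 note: cells transiently co-express mutant CFTR-F508del with the halide-sensitive YFP; corrector assay measuring rescue of mutant channel to the surface after 24 h compound exposure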
# DENV2 CPE rescue – inhibitors of DENV2 cytopathic effect, primary screen, cell-based, plate reader, single concentration | DENV2-infected cells, cytopathic effect rescue | CPE inhibition, % at 9.99 µM | 1.7% of 350,000 active | AID 651640, 2012; in the data active = CPE inhibition above about 20%, passing the limit was not always enough; tested in BHK-21 cells;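 note: 0% = median of neutral control wells and 100% = median of positive control wells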
# Active calls of the source: *; ? = inconclusive; nt = no result shown; ! = a repeat was not active. This is a sample that favours compounds with a hit; in the whole collection about 3.7% have one here.
SMILES,E-selectin induc,ERAP1 HTS inh,FGF22 binding,CFTR F508del cor,DENV2 CPE rescue
Cc1ccc(S(=O)(=O)N(C)C[C@@H]2Oc3c(NC(=O)Nc4ccc5c(c4)OCO5)cccc3C(=O)N([C@@H](C)CO)C[C@H]2C)cc1,-0.1,-5.4,0.0,1.4,?
CCNc1nc(NC(C)CC)nc(Oc2ccc(OCC)nn2)n1 (stereo unspecified),0.2,-7.9,-0.6,0.1,2.3
CC(C)CC#Cc1ccc([C@H]2[C@@H](CO)N3C(=O)CN(S(=O)(=O)c4ccccc4)C[C@@H]23)cc1,0.1,-1.5,nt,0.8,-9.0
C[C@H](CO)N1C[C@H](C)[C@H](CN(C)CC2CCCCC2)Oc2ccc(NC(=O)c3ccncc3)cc2C1=O,0.2,0.7,-0.1,-2.0,-5.5
Cc1ccc(Cl)cc1NC(=O)Nc1cccs1,0.3,-2.1,43.0*,-0.2,-0.7
CCCNC(=O)N1CC2(CN(CC3CCCCC3)C2)c2c(n(C)c3cc(OC)ccc23)[C@@H]1CO,-0.2,-0.8,0.2,1.8,-3.2
COc1cc([N+](=O)[O-])ccc1NC(=O)NCc1ccco1,nt,-1.7,43.9*,-2.7,5.1
C[C@@H]1CCCCO[C@@H](CN(C)CC2CCCCC2)[C@H](C)CN([C@@H](C)CO)C(=O)c2cc(NC(=O)Nc3ccc(F)cc3)ccc2O1,0.2,-1.9,0.3,-0.7,29.1*
CN1CCN(c2ccccc2NC(=O)c2cccc([N+](=O)[O-])c2)CC1,0.0,-1.2,43.6*,2.2,-5.9
Cc1ccc(S(=O)(=O)N[C@H]2CC[C@H](CCNC(=O)C3CCCC3)O[C@@H]2CO)cc1,-0.1,2.3,-0.5,0.5,72.0*
C=CCN(CC=C)C(=S)Nc1ccc(OC)c(OC)c1,nt,3.6,0.4,13.2*,9.3
C[C@@H]1CCCCO[C@@H](CN(C)Cc2ccc(C(=O)Nc3ccccc3N)cc2)[C@@H](C)CN([C@H](C)CO)C(=O)c2cc(NC(=O)C3CCCCC3)ccc2O1,0.5,nt,nt,nt,nt
CN(C)C(=O)C[C@@H]1C=C[C@@H](NC(=O)NC2CCCCC2)[C@H](CO)O1,1.3,-2.4,0.0,-0.1,72.7*
COCC(=O)N1CCCCN2[C@@H](CO)[C@H](c3ccc(C#Cc4ccccc4)cc3)[C@@H]2C1,-0.2,-2.4,0.5,-0.8,12.1
Cc1cc(C(=O)CN2C(=O)NC(CC(C)C)C2=O)c(C)n1-c1ccccc1F (stereo unspecified),0.9,-0.6,0.4,-0.7,nt
O=C(C[C@@H]1CC[C@@H]2[C@H](COC[C@@H](O)CN2Cc2ccc(F)cc2)O1)NCCc1ccccc1,0.0,0.1,-0.1,0.2,28.1*
O=C(c1ccccc1)N1CC[C@@H]2[C@H](CO)Nc3ccc(C#Cc4cccc(F)c4)cc3[C@@H]21,0.4,nt,-0.2,0.0,116.2*
C[C@@H]1CN([C@@H](C)CO)S(=O)(=O)c2ccc(Br)cc2O[C@H]1CN(C)C(=O)c1ccncc1,-0.1,2.1,43.0*!,-8.4,-3.0
COc1ccc(NC(=O)Nc2cccc3c2O[C@@H](CN(C)C(=O)Nc2ccc4c(c2)OCO4)[C@@H](C)CN([C@@H](C)CO)C3=O)cc1,-0.2,-3.0,-1.0,0.3,27.1*
CC(NC(=O)C1CCCC1)c1ccccc1 (stereo unspecified),nt,-1.3,-0.3,-3.1,-5.7
Cc1cccc(NC(=O)/C(C#N)=C\c2ccc(C(=O)O)cc2)c1,nt,-5.2,0.0,1.8,nt
O=C(C1CCC1)N1CC2(C1)[C@H](c1ccccc1)[C@@H](CO)N2C(=O)CC1CC1,-0.2,2.3,nt,0.3,-3.7
CCCNC(=O)C[C@@H]1CC[C@H]2[C@@H](COc3ccc(NC(=O)c4ccc(Cl)cc4)cc3C(=O)N2C)O1,0.2,nt,0.0,1.0,-4.5
COC(=O)c1c(C)[nH]c(C(=O)CC#N)c1C,nt,0.1,43.3*,3.4,4.7
Cc1noc(C)c1NC(=O)N(C)C[C@@H]1Oc2ccc(NS(=O)(=O)c3cccs3)cc2C(=O)N([C@H](C)CO)C[C@@H]1C,19.1,-0.3,-0.3,0.6,2.4
SMILES,E-selectin induc,ERAP1 HTS inh,FGF22 binding,CFTR F508del cor,DENV2 CPE rescue
CCS(=O)(=O)N1CC(=O)N2[C@H](CO)[C@@H](c3ccc(C#CCC(C)C)cc3)[C@@H]2C1,0.1,4.4,0.7,11.0*,47.7*
COc1cc(C(=O)NCc2cccc(Cl)c2)ccc1OCC(=O)N1CCOCC1,nt,-2.9,0.6,-1.2,115.0*
COc1ccc(CN(C)CC(=O)Nc2ccccc2C(F)(F)F)c(OC)c1,-0.2,nt,nt,nt,nt
COc1ccc(-c2ccc3n(c2=O)C[C@H]2[C@H](CO)[C@@H](C(=O)N4CCCCC4)[C@@H]3N2C)cc1,0.0,1.2,-0.1,2.8,-6.2
Cc1cc(C)n(-c2ccc(C(=O)Nc3cccnc3Cl)cc2)n1,-0.2,-0.8,43.1*,-1.7,-4.0
O=C1NC(c2ccccc2)=CC(c2ccccc2O)N1 (stereo unspecified),0.4,-1.2,-0.3,3.2,145.1*
Cc1cc(C)n(-c2ccc(C(=O)Nc3ccc(C)c(S(=O)(=O)N4CCOCC4)c3)cc2)n1,nt,0.1,0.0,0.0,8.7
NC1=NC(=O)/C(=C/c2cccc(F)c2)S1,54.2*,-0.8,0.2,-2.8,-5.3
C[C@H](CO)N1C[C@H](C)[C@@H](CN(C)C(=O)Nc2ccc(F)cc2)Oc2ccc(NS(=O)(=O)c3ccccc3)cc2CC1=O,0.0,-0.5,-0.2,-1.8,7.3
COc1ccc(CCN2CC(C(=O)NCCc3cn[nH]c3)CCC2=O)cc1 (stereo unspecified),-1.0,-1.3,0.0,0.7,87.6*
O=C1CNC(=O)/C(=C/c2cccs2)N1,nt,-0.1,43.4*,0.2,-3.0
NC(=O)c1cc(Cl)cn(-c2ccccc2)c1=O,-0.2,-2.4,0.0,1.2,82.5*
CN(Cc1ccccc1)C(=O)c1ncn(C)c1C(=O)N(C)Cc1ccccc1,0.2,30.8*,-0.1,1.3,6.3
COc1cccc(CN2CC3(CN(CC4CC4)C3)c3c([nH]c4cc(OC)ccc34)[C@H]2CO)c1,-0.4,-5.3,-0.2,1.3,12.0
C=CCC[C@@H](Cc1ccc(F)cc1)C(=O)OC[C@@H](C)NC(=O)[C@@H](CC=C)CC(=O)N[C@H](CO)Cc1ccccc1,-0.2,-1.6,1.4*,0.8,7.6

# From PubChem
